Reference: PubChem BioAssay AID489031 (Sanford-Burnham Center for Chemical Genomics, 2010)
Out of some 330,000 compounds screened, about 1,000 (0.3%) were called active. Many of the other results were omitted from the sample, so actives are more common in it than they were. A number with no mark means an inactive call.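 The calls were made as follows: active = activity change at or below -40% at 20 µM; inactive = the rest.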

These compounds were tested against Apoptotic protease-activating factor 1 (Homo sapiens) (UniProt O14727) (assay: activators of human Apaf-1 apoptosome, primary screen, biochemical, DEVD-Rh110 fluorescence, uHTS (AID 489031)). Settings: Apaf-1 apoptosome caspase-3 activation, at 20 µM, stronger effect = lower value.
Method in brief: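 Schedule: 30 min preincubation, 50 min reaction, room temperature / System: biochemical Apaf-1 apoptosome reconstitution / Medium: 20 mM HEPES pH 7.5 with CHAPS, BSA / Evaluation: Caspase-3 cleavage activity downstream of Apaf-1 activation / Detection: Caspase-3-released Rh110 fluorescence, 540 nm emission, 480 nm excitation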

Chain of Apoptotic protease-activating factor 1 (Homo sapiens) (O14727 whole entry, looked up): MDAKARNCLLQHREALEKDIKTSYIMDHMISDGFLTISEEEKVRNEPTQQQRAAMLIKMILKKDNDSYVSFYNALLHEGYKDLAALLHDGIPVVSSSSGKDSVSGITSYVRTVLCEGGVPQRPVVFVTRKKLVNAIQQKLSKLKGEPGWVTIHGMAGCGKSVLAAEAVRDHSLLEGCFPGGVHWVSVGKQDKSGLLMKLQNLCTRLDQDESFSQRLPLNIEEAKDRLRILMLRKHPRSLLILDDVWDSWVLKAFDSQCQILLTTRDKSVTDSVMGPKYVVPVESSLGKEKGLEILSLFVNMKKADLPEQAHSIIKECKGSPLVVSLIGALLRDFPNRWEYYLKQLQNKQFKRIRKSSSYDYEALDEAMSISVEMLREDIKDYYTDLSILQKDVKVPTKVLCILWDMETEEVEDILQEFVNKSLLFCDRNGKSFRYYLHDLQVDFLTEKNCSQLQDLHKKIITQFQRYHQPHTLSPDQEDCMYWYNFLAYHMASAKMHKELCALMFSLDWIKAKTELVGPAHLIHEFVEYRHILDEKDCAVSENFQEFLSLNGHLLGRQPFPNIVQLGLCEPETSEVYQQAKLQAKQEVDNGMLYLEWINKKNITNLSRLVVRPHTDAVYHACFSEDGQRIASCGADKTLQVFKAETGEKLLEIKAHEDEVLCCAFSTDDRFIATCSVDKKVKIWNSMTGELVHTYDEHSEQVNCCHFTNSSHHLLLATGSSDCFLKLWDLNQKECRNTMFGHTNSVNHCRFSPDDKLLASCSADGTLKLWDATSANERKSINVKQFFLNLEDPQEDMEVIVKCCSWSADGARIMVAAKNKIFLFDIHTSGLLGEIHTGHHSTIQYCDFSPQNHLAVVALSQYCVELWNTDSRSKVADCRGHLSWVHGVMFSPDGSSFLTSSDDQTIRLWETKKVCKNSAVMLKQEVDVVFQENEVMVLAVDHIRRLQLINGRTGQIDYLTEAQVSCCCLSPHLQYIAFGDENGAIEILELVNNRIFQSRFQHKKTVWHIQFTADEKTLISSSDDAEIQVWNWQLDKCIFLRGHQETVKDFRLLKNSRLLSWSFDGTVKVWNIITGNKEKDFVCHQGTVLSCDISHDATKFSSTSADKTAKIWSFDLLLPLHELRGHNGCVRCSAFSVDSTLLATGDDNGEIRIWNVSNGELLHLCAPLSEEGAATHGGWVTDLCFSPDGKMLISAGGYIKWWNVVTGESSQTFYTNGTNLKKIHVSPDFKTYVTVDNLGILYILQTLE

Row | SMILES | activity change, negative = activation
1 | O=C(CSc1nc2ccccc2c(=O)[nH]1)Nc1nc(-c2ccc(Br)cc2)cs1 | -74% (active)
2 | O=C(CCCN1CCc2[nH]c3ccc(F)cc3c2C1)c1ccc(F)cc1 | 65%
3 | CC(C)n1cnc2c(NCc3ccccc3)cc(N[C@@H](CO)Cc3ccccc3)cc21 | 94.5%
4 | CCOc1ccc(N=C2NC(=O)S/C2=C\c2ccc(O)cc2)cc1 | -72% (active)
5 | C=CCC[C@H](Cc1ccc(F)cc1)C(=O)OC[C@@H](NC(=O)[C@@H](CC=C)CC(=O)N[C@H](CO)Cc1ccccc1)C(C)(C)C | 40.6%
6 | CCN1C[C@@H]2[C@@H]3C(=O)N(Cc4ccccc4)C(=O)[C@@H]3[C@](Cc3ccccc3)(C(=O)OC)N2C1=NC1CCCCC1 | 41.2%
7 | CCOC(=O)N1CCC(c2cc(=O)n(-c3ccccc3)[nH]2)CC1 | 86.7%
8 | C#CCOCCOCCOCCNc1nc(N2CCN(C(=O)CCCCCCCCCCNC(=O)Cn3cc(CCCCCN)nn3)CC2)nc(N2CCN(C(=O)CCCCCCCCCCNC(=O)[C@H](CO)n3cc(CCCSC)nn3)CC2)n1 | 60.7%
9 | O=S(=O)(Nc1ccc(O)c2ccccc12)c1ccc(OC(F)(F)F)cc1 | 60.9%
10 | O=C(Nc1cccc(C(F)(F)F)c1)c1cnccn1 | -50.6% (active)
11 | Cc1ccc(Nc2nc(CSc3nnc(-c4ccncc4)n3-c3ccccc3C)cs2)cc1 | -54.9% (active)
12 | CC(C)CC[n+]1ccn(C2=C([O-])c3ccccc3C(=O)/C2=N\S(=O)(=O)c2ccccc2)c1 | 55.3%
13 | CC(C)Cn1c(N)c(C(=O)NCc2cccs2)c2nc3ccccc3nc21 | 63.4%
14 | COc1ccc(S(=O)(=O)/N=C2\C=C(NS(=O)(=O)c3ccccc3)C(=O)c3ccccc32)cc1 | 79.2%
15 | CN(CCOc1ccc(CC2SC(=O)NC2=O)cc1)c1ccccn1 (stereo not drawn) | -0.067%
16 | Clc1ccccc1CSc1nnc(-c2ccco2)c(-c2ccco2)n1 | 49.9%
17 | COc1cc(C2C(C#N)=C(N)Oc3n[nH]c(-c4ccccn4)c32)cc(OC)c1OC (stereo not drawn) | -84.8% (active)
18 | CCCCCCCCCCOC(=O)Cn1c(COc2ccc(C)cc2)[n+](C)c2ccccc21 | 77.7%
19 | Cc1cc(N2CCCC2)ccc1NC(=O)COc1ccc(Cl)cc1 | 62.2%
20 | CC(C)c1ccccc1OCC(O)CN(CC(O)COc1cccc2ccccc12)C(C)C (stereo not drawn) | 57.3%

Row | SMILES | activity change, negative = activation
21 | CCOC(=O)C1CCN(C(=O)c2cccc(S(=O)(=O)N(CC)c3ccccc3)c2)CC1 | 45.2%
22 | COc1ccc(C(CNC(=O)c2ccc(S(=O)(=O)Nc3ccccc3F)cc2)N(C)C)cc1 (stereo not drawn) | 56.5%
23 | COc1ccc(NC(=O)CN(Cc2ccccc2)S(C)(=O)=O)cc1OC | 40.8%
24 | CCOC(=O)c1ccc(Nc2cc3ccccc3c(=O)[nH]2)cc1 | 92.5%
25 | CN(C)CCCN(C(=O)c1ccc(S(=O)(=O)N2CCCCCC2)cc1)c1nc2ccc(Br)cc2s1 | 60.4%
26 | O=C1NNC(c2ccccc2)=N/C1=C\c1ccc(Cl)cc1 | 50.6%
27 | Cc1ccc(S(=O)(=O)c2c(N)n(C)c3nc4ccccc4nc23)cc1 | -405% (active)
28 | COc1ccccc1OCC(=O)Nc1c2c(nn1-c1ccc(F)cc1)CS(=O)(=O)C2 | -88% (active)
29 | COc1ccc(N(CCC(=O)NCCc2ccccc2)S(=O)(=O)c2ccc(C)cc2C)cc1 | 54.9%
30 | CCC(C)(C)c1ccc(OCC(=O)N(C)C)c(C(C)(C)CC)c1 | 56.5%
31 | CC(=O)NC(=S)NNC(=O)c1ccc(Br)cc1 | -56.7% (active)
32 | O=C(Cc1cc(=O)[nH][nH]1)N/N=C/c1ccccc1[N+](=O)[O-] | 40.8%
33 | C=CC1=C(C(=O)O)N2C(=O)[C@@H](NC(=O)/C(=N\OCC(=O)O)c3csc(N)n3)[C@H]2SC1 | -78% (active)
34 | COCCNC(=O)Nc1ccc2nc(-c3ccco3)c(-c3ccco3)nc2c1 | 64.8%
35 | NC[C@H](Cc1ccccc1)NCCc1cc(C(F)(F)F)cc(C(F)(F)F)c1 | 60.8%
36 | O=C(NCc1ccccn1)c1ccc2nc(-c3ccco3)c(-c3ccco3)nc2c1 | 60.6%
37 | Cc1nn(CC(=O)Nc2ccc(C#N)cc2)c(C)c1[N+](=O)[O-] | -116% (active)
38 | CCc1nn(CCCN2CCN(c3cccc(Cl)c3)CC2)c(=O)n1CCOc1ccccc1 | 23.5%
39 | COc1ccc2sc(-c3ccccc3OC)c(-c3ccc(OCCN4CCCC4)cc3)c2c1 | 73.4%
40 | CCC(=O)Nc1c(S(=O)(=O)c2ccccc2)c2nc3ccccc3nc2n1Cc1ccccc1 | 49.2%

Row | SMILES | activity change, negative = activation
41 | NC(N)=N/N=C/c1ccc(OCc2ccc(Cl)cc2Cl)cc1 | 65.5%
42 | Cc1ccc(-c2ccc(/C=N/NC(=O)CN3CCOCC3)o2)cc1[N+](=O)[O-] | 73.9%
43 | Cc1ccc(N=C2NC(=O)/C(=C/C=C/c3ccco3)S2)cc1C | 61.8%
44 | COc1ccc(OCCCC(=O)NCCc2ccccc2)cc1 | -144% (active)
45 | COc1ccc(S(=O)(=O)N2CCCCC2)cc1NC(=O)c1cc([N+](=O)[O-])ccc1N1CCOCC1 | -42.8% (active)
46 | C#CCOCCOCCOCCNc1nc(N2CCN(C(=O)C([C@@H](C)O)n3cc([C@@H](N)CCCCN)nn3)CC2)nc(N2CCN(C(=O)[C@H](CCCCN)n3cc(CN)nn3)CC2)n1 (stereo partly drawn) | 42.2%
47 | O=c1[nH]c2c(c(=O)n1Cc1ccccc1)CCC2 | -300% (active)
48 | CCCCNC(=O)C(C)N(CCN(C)C)C(=O)CCCCCN1C(=O)NC(c2ccc(Cl)cc2)C(C(=O)OCc2ccccc2)=C1C (stereo not drawn) | 67.1%
49 | Clc1ccc(C2=CSC3=Nc4cccc5cccc(c45)N23)cc1 | 90%
50 | COCCn1nnnc1C(c1cc2ccc(OC)cc2[nH]c1=O)N1CCc2ccccc2C1 (stereo not drawn) | 56.8%
51 | CN(C)S(=O)(=O)c1ccc2oc(SCC(=O)Nc3ccccc3F)nc2c1 | 61.1%
52 | COCC(C)OC(=O)c1c(N)n(CCCN2CCOCC2)c2nc3ccccc3nc12 (stereo not drawn) | 50.9%
53 | COc1ccc(C2CC(c3ccccc3)Nc3ncnn32)cc1 (stereo not drawn) | -445% (active)
54 | Clc1cccc(-c2nc3nc4ccccc4nc3n2Cc2ccco2)c1 | -136% (active)
55 | CCN1C(=NCc2ccc(OC)cc2)N[C@@H](CCc2ccccc2)[C@H](C(=O)NCc2ccc(OC)cc2)[C@H]1C | 40.4%
56 | CC(=O)N(C1=C(Cl)C(=O)c2ccccc2C1=O)c1ccc(C(=O)O)cc1 | 89%
57 | N#CC1(C#N)C(C(=O)C23CC4CC(CC(C4)C2)C3)C12CCOCC2 (stereo not drawn) | -214% (active)
58 | CCCC[C@@H]1CN=C(N)N1CCc1cc(C(F)(F)F)cc(C(F)(F)F)c1 | 52.3%
